Data reported in PMC5656813 (Arthritis & Rheumatology (Hoboken, N.j.), 2017).

What was measured:
[1] = tested on: RA patients with an inadequate response to MTX; assay: Study 2; type: in vivo, human; details: for ACR20 responders at week 4 / ACR50 responders at week 4 / DAS28‐CRP, mean change from baseline at week 4 / EULAR cumulative score, good/moderate, at week 4 / HAQ DI score, mean change from baseline at week 4 / Patient's assessment of pain, mean change from baseline at week 4 / Patient's global assessment of disease activity, mean change from baseline at week 4 / Physician's global assessment of disease activity, mean change from baseline at week 4 / Remission rate (DAS28‐CRP <2.6) at week 4 / SJC66, mean change from baseline at week 4 / Serum CRP, mean change from baseline at week 4 / TJC68, mean change from baseline at week 4: study 2
Procedure, shortened: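 Randomized, double-blind, placebo-controlled dose-ranging trial: 91 RA patients, 19 sites in 4 countries, 1:1:1:1:1 allocation. Patients had MTX for ≥12 weeks and a stable 7.5–25 mg/week dose for ≥4 weeks, continued throughout. Oral capsules once daily at 30, 75, 150 or 300 mg for 4 weeks. Read-outs: ACR responses, DAS28-CRP and HAQ DI change from baseline at week 4. Intent-to-treat population.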

[2] = Studies 1 and 2, steady‐state plasma PK of filgotinib and its major metabolite; type: in vivo, human; details: for Cmax / Tmax / AUC: human, plasma, oral
Procedure, shortened: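 RA patients on stable methotrexate took oral test compound or placebo capsules for 4 weeks: 200 mg once daily or 100 mg twice daily (study 1), or 30, 75, 150 or 300 mg once daily (study 2). In a subset (12 and 15 patients), plasma parent and major metabolite were sampled predose and 1, 2, 3, 5 and 8 h after the morning dose, at week 2 or 4. Descriptive statistics were calculated by dose.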

[3] = cited from earlier work
RA patients = assay: Study 2, treatment‐emergent adverse events; type: in vivo, human
Procedure, shortened: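 Both double-blind, placebo-controlled trials in RA patients on stable MTX. Oral capsules daily for 4 weeks, with 7–10-day follow-up: 200 mg once daily or 100 mg twice daily (study 1); 30, 75, 150 or 300 mg once daily (study 2). At every visit: AEs, vital signs, hematology, serum biochemistry, coagulation and urinalysis. EKG at baseline and follow-up, plus week 4 in study 1. Safety population, descriptive treatment-emergent AE summaries.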

## O=C(Nc1nc2cccc(-c3ccc(CN4CCS(=O)(=O)CC4)cc3)n2n1)C1CC1 [Filgotinib]
[1]; 30 mg once daily
  ACR20 responders at week 4: 6 (35.3) no. (%)
  ACR50 responders at week 4: 2 (11.8) no. (%)
  DAS28‐CRP, mean change from baseline at week 4: −1.08
  EULAR cumulative score, good/moderate, at week 4: 58.8%
  HAQ DI score, mean change from baseline at week 4: −0.15
  Patient's assessment of pain, mean change from baseline at week 4: −7.41 0–10‐cm VAS
  Patient's global assessment of disease activity, mean change from baseline at week 4: −11.88 0–10‐cm VAS
  Physician's global assessment of disease activity, mean change from baseline at week 4: −9.76 0–10‐cm VAS
  Remission rate (DAS28‐CRP <2.6) at week 4: 2 (11.8) no. (%)
  SJC66, mean change from baseline at week 4: −6.24
  Serum CRP, mean change from baseline at week 4: -13.28 mg/L
  TJC68, mean change from baseline at week 4: −10.18
[1]; 75 mg once daily
  ACR20 responders at week 4: 12 (54.5) no. (%)
  ACR50 responders at week 4: 6 (27.3) no. (%)
  DAS28‐CRP, mean change from baseline at week 4: −1.72
  EULAR cumulative score, good/moderate, at week 4: 68.2%
  HAQ DI score, mean change from baseline at week 4: −0.47
  Patient's assessment of pain, mean change from baseline at week 4: −21.27 0–10‐cm VAS
  Patient's global assessment of disease activity, mean change from baseline at week 4: −21.00 0–10‐cm VAS
  Physician's global assessment of disease activity, mean change from baseline at week 4: −27.09 0–10‐cm VAS
  Remission rate (DAS28‐CRP <2.6) at week 4: 3 (13.6) no. (%)
  SJC66, mean change from baseline at week 4: −8.42
  Serum CRP, mean change from baseline at week 4: -15.09 mg/L
  TJC68, mean change from baseline at week 4: −13.72
[1]; 150 mg once daily
  ACR20 responders at week 4: 6 (40.0) no. (%)
  ACR50 responders at week 4: 0 no. (%)
  DAS28‐CRP, mean change from baseline at week 4: −1.80
  EULAR cumulative score, good/moderate, at week 4: 66.7%
  HAQ DI score, mean change from baseline at week 4: −0.26
  Patient's assessment of pain, mean change from baseline at week 4: −14.07 0–10‐cm VAS
  Patient's global assessment of disease activity, mean change from baseline at week 4: −12.33 0–10‐cm VAS
  Physician's global assessment of disease activity, mean change from baseline at week 4: −24.87 0–10‐cm VAS
  Remission rate (DAS28‐CRP <2.6) at week 4: 0 no. (%)
  SJC66, mean change from baseline at week 4: −10.52
  Serum CRP, mean change from baseline at week 4: -20.50 mg/L
  TJC68, mean change from baseline at week 4: −14.85
[1]; 300 mg group, within 4 weeks
  patients achieving remission (DAS28‐CRP <2.6): up to 25%
[1]; 300 mg once daily
  ACR20 responders at week 4: 13 (65.0) no. (%)
  ACR50 responders at week 4: 9 (45.0) no. (%)
  DAS28‐CRP, mean change from baseline at week 4: −2.25
  EULAR cumulative score, good/moderate, at week 4: 80.0%
  HAQ DI score, mean change from baseline at week 4: −0.68
  Patient's assessment of pain, mean change from baseline at week 4: −29.85 0–10‐cm VAS
  Patient's global assessment of disease activity, mean change from baseline at week 4: −25.85 0–10‐cm VAS
  Physician's global assessment of disease activity, mean change from baseline at week 4: −29.20 0–10‐cm VAS
  Remission rate (DAS28‐CRP <2.6) at week 4: 5 (25.0) no. (%)
  SJC66, mean change from baseline at week 4: −8.48
  Serum CRP, mean change from baseline at week 4: -20.98 mg/L
  TJC68, mean change from baseline at week 4: −14.68
[1]; study 2, 300 mg, week 4
  patients achieving an ACR20 response: 65%
[2]; 30–300 mg range
  dose proportionality of PK: essentially dose proportional
[2]; 30 mg
  Cmax: 0.0716 µg/mL
  Tmax: 1 h
[2]; 30 mg, AUCtau of filgotinib, steady state, 30 mg once daily, study 2, arithmetic mean (coefficient of variation)
  AUC: 1.34 µg·h/mL
[2]; 75 mg
  Cmax: 0.492 µg/mL
[2]; 100 mg
  Cmax: 0.73 µg/mL
[2]; 100 mg, AUCtau of filgotinib, steady state, 100 mg twice daily, study 1, arithmetic mean (coefficient of variation)
  AUC: 2.47 µg·h/mL
[2]; 150 mg
  Cmax: 1.16 µg/mL
  Tmax: 1 h
[2]; 150 mg, AUCtau of filgotinib, steady state, 150 mg once daily, study 2, arithmetic mean (coefficient of variation)
  AUC: 6.44 µg·h/mL
[2]; 150 mg, AUCtau, other 4 patients, 150 mg once daily, study 2
  AUC: 4.79 to 5.29 µg·h/mL
[2]; 200 mg
  Cmax: 1.43 µg/mL
[2]; 200 mg, AUCtau of filgotinib, steady state, 200 mg once daily, study 1, arithmetic mean (coefficient of variation)
  AUC: 5.38 µg·h/mL
[2]; 300 mg
  Cmax: 1.34 µg/mL
[2]; 300 mg, AUCtau of filgotinib, steady state, 300 mg once daily, study 2, arithmetic mean (coefficient of variation)
  AUC: 7.71 µg·h/mL
[2]; in vivo
  time of dosing to attain steady state: ≤ 2 days
[3]
  PK half‐life: ~7 h
RA patients; 30 mg once daily
  treatment-related TEAE: Abdominal discomfort: 0 number (%) of patients
  treatment-related TEAE: Abdominal pain, upper: 0 number (%) of patients
  treatment-related TEAE: Aspartate aminotransferase increased: 1 (5.9) number (%) of patients
  treatment-related TEAE: Blood amylase increased: 0 number (%) of patients
  treatment-related TEAE: Blood and lymphatic system disorders: 0 number (%) of patients
  treatment-related TEAE: Blood triglycerides increased: 1 (5.9) number (%) of patients
  treatment-related TEAE: Cystitis, noninfectious: 0 number (%) of patients
  treatment-related TEAE: Duodenogastric reflux: 0 number (%) of patients
  treatment-related TEAE: Ear and labyrinth disorders: 0 number (%) of patients
  treatment-related TEAE: Gastrointestinal disorders: 1 (5.9) number (%) of patients
  treatment-related TEAE: Gastrointestinal pain: 0 number (%) of patients
  treatment-related TEAE: General disorders and administration site reactions: 0 number (%) of patients
  treatment-related TEAE: Gingival bleeding: 0 number (%) of patients
  treatment-related TEAE: Infections and infestations: 0 number (%) of patients
  treatment-related TEAE: Laboratory findings: 2 (11.8) number (%) of patients
  treatment-related TEAE: Lipase increased: 0 number (%) of patients
  treatment-related TEAE: Musculoskeletal and connective tissue disorders: 0 number (%) of patients
  treatment-related TEAE: Nervous system disorders: 0 number (%) of patients
  treatment-related TEAE: Renal and urinary disorders: 0 number (%) of patients
RA patients; 75 mg once daily
  treatment-related TEAE: Abdominal discomfort: 0 number (%) of patients
  treatment-related TEAE: Abdominal pain, upper: 0 number (%) of patients
  treatment-related TEAE: Aspartate aminotransferase increased: 0 number (%) of patients
  treatment-related TEAE: Blood amylase increased: 0 number (%) of patients
  treatment-related TEAE: Blood and lymphatic system disorders: 1 (4.5) number (%) of patients
  treatment-related TEAE: Blood triglycerides increased: 0 number (%) of patients
  treatment-related TEAE: Cystitis, noninfectious: 0 number (%) of patients
  treatment-related TEAE: Duodenogastric reflux: 1 (4.5) number (%) of patients
  treatment-related TEAE: Ear and labyrinth disorders: 0 number (%) of patients
  treatment-related TEAE: Gastrointestinal disorders: 2 (9.1) number (%) of patients
  treatment-related TEAE: Gastrointestinal pain: 0 number (%) of patients
  treatment-related TEAE: General disorders and administration site reactions: 0 number (%) of patients
  treatment-related TEAE: Gingival bleeding: 1 (4.5) number (%) of patients
  treatment-related TEAE: Infections and infestations: 0 number (%) of patients
  treatment-related TEAE: Laboratory findings: 0 number (%) of patients
  treatment-related TEAE: Lipase increased: 0 number (%) of patients
  treatment-related TEAE: Musculoskeletal and connective tissue disorders: 0 number (%) of patients
  treatment-related TEAE: Nervous system disorders: 0 number (%) of patients
  treatment-related TEAE: Renal and urinary disorders: 0 number (%) of patients
RA patients; 150 mg once daily
  treatment-related TEAE: Abdominal discomfort: 0 number (%) of patients
  treatment-related TEAE: Abdominal pain, upper: 0 number (%) of patients
  treatment-related TEAE: Aspartate aminotransferase increased: 0 number (%) of patients
  treatment-related TEAE: Blood amylase increased: 0 number (%) of patients
  treatment-related TEAE: Blood and lymphatic system disorders: 0 number (%) of patients
  treatment-related TEAE: Blood triglycerides increased: 0 number (%) of patients
  treatment-related TEAE: Cystitis, noninfectious: 0 number (%) of patients
  treatment-related TEAE: Duodenogastric reflux: 0 number (%) of patients
  treatment-related TEAE: Ear and labyrinth disorders: 0 number (%) of patients
  treatment-related TEAE: Gastrointestinal disorders: 1 (6.7) number (%) of patients
  treatment-related TEAE: Gastrointestinal pain: 0 number (%) of patients
  treatment-related TEAE: General disorders and administration site reactions: 0 number (%) of patients
  treatment-related TEAE: Gingival bleeding: 0 number (%) of patients
  treatment-related TEAE: Infections and infestations: 0 number (%) of patients
  treatment-related TEAE: Laboratory findings: 0 number (%) of patients
  treatment-related TEAE: Lipase increased: 0 number (%) of patients
  treatment-related TEAE: Musculoskeletal and connective tissue disorders: 0 number (%) of patients
  treatment-related TEAE: Nervous system disorders: 0 number (%) of patients
  treatment-related TEAE: Renal and urinary disorders: 0 number (%) of patients
RA patients; 300 mg once daily
  treatment-related TEAE: Abdominal discomfort: 0 number (%) of patients
  treatment-related TEAE: Abdominal pain, upper: 0 number (%) of patients
  treatment-related TEAE: Aspartate aminotransferase increased: 0 number (%) of patients
  treatment-related TEAE: Blood amylase increased: 0 number (%) of patients
  treatment-related TEAE: Blood and lymphatic system disorders: 0 number (%) of patients
  treatment-related TEAE: Blood triglycerides increased: 0 number (%) of patients
  treatment-related TEAE: Cystitis, noninfectious: 1 (5.0) number (%) of patients
  treatment-related TEAE: Duodenogastric reflux: 0 number (%) of patients
  treatment-related TEAE: Ear and labyrinth disorders: 0 number (%) of patients
  treatment-related TEAE: Gastrointestinal disorders: 2 (10.0) number (%) of patients
  treatment-related TEAE: Gastrointestinal pain: 1 (5.0) number (%) of patients
  treatment-related TEAE: General disorders and administration site reactions: 0 number (%) of patients
  treatment-related TEAE: Gingival bleeding: 0 number (%) of patients
  treatment-related TEAE: Laboratory findings: 0 number (%) of patients
  treatment-related TEAE: Lipase increased: 0 number (%) of patients
  treatment-related TEAE: Musculoskeletal and connective tissue disorders: 0 number (%) of patients
  treatment-related TEAE: Nervous system disorders: 0 number (%) of patients
  treatment-related TEAE: Renal and urinary disorders: 1 (5.0) number (%) of patients
